LMPTP inh = blocks human LMPTP phosphatase; recombinant LMPTP-A, OMFP fluorogenic substrate, fluorescence intensity; inhibition, % at 20 µM; hit rate 0.22% among 360,000; AID 651560;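 active = compounds that cut the enzyme signal by at least half of the control window in the single-dose screen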
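Assay system: LMPTP-A, protein tyrosine phosphatase of low molecular weight / Medium: pH 6.0 Bis-Tris buffer with DTT and Triton X-100 / Schedule: 50 min enzyme reaction at room temperature, protected from light / Measured by: endpoint fluorescence intensity from OMFP dephosphorylation / Read-out basis: % inhibition relative to no-enzyme and uninhibited control wells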
DNMT1 inh = DNMT1 (human) enzyme inhibition; P26358; DNMT1 molecular beacon, Hinp1I cleavage, fluorescence; inhibition (reported as % activation of signal), % at 10 µM; hit rate 0.83% among 360,000; in the data active = inhibition above about 50%
SUMO1 PPI mod = SUMO1-SIM interaction modulation. hit rate 0.33% among 360,000. P63165. inhibition, % at 20 µM. SUMO1 binding to a labelled peptide, TR-FRET, 1 h; in the data active = inhibition above about 37%
Scp-1 inhibitor = Scp-1 (human) phosphatase inhibition; Q9GZU7; Recombinant Scp1, phosphopeptide, malachite green phosphate absorbance; inhibition, % at 20 µM; hit rate 0.88% among 340,000;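 active = inhibition above about 50% at 20 µM, limit read from the data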
Target sequence (Q9GZU7 76-261 limits assumed): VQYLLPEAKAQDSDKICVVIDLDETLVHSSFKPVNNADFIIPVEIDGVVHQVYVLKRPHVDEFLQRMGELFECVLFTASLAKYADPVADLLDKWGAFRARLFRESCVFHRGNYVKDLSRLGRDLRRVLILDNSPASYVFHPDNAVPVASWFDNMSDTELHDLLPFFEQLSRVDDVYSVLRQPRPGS
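assay system = SCP-1 phosphatase catalytic domain, residues 76-261 | buffer or medium = 50 mM Tris acetate pH 5.5, 0.005% Tween-20, 10 mM MgCl2 | incubation = enzyme reaction 45 min at room temperature, colour 5 min, stabilisation 30 min | signal = Phosphate-binding colour reagent, absorbance read at 630 nm | measure = % inhibition at 20 µM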
STEP inh = blocks human striatal-enriched tyrosine phosphatase | P54829 | AID 588621 | hit rate 0.25% among 360,000 | inhibition, % at 20 µM | recombinant STEP, OMFP fluorogenic substrate, fluorescence;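 active = inhibition at 20 µM, scaled per plate between control wells, above about 37%, limit read from the data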
Target sequence (P54829 whole entry, looked up): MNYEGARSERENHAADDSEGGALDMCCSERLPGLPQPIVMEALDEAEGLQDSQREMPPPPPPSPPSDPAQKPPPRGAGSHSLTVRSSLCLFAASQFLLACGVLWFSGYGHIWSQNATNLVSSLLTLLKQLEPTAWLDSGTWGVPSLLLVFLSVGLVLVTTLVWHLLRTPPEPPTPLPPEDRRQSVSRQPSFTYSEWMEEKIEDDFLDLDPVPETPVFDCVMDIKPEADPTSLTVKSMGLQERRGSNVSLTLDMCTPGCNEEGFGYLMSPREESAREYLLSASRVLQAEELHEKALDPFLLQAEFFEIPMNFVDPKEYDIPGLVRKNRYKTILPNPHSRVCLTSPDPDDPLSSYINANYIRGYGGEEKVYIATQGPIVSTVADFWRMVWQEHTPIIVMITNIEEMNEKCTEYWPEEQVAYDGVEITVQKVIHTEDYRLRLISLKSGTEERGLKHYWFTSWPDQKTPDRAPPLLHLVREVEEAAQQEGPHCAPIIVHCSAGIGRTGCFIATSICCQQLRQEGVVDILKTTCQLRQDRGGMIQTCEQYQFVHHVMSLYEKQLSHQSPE
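Material: STEP (striatal-enriched tyrosine phosphatase) enzyme, cell-free | Medium: 50 mM Bis-Tris pH 6.0 with 2.5 mM DTT and 0.005% Tween 20 | Read-out: Percent inhibition scaled to no-enzyme and uninhibited-enzyme controls, plate-pattern corrected | Signal: Fluorescence read at 480 nm ex / 540 nm em | Times: 20 min reaction, room temperature, in the dark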
Of the large screens only hits and unclear results are named; the others gave an inactive call. A selection: hits, their analogues and other compounds. The true share with any hit is near 1.7%.

COc1cccc2c1NC(C(=O)O)C1CC=CC21 (centres undefined)	LMPTP inh 52, DNMT1 inh 98, SUMO1 PPI mod 52, Scp-1 inhibitor 74, STEP inh 70
CCc1ccccc1Nc1nn2c(=O)c3ccc(C(=O)NCc4ccccn4)cc3nc2s1	SUMO1 PPI mod 39
O=C(Nc1cccc([N+](=O)[O-])c1)c1cc2ccccc2cc1O	Scp-1 inhibitor 88.8
COc1ccc(Cn2c(C)nc3c(c2=O)c2nc4ccccc4nc2n3Cc2ccco2)cc1	DNMT1 inh 96, SUMO1 PPI mod 69, Scp-1 inhibitor 95
COc1c(N2CCN(C(=S)NCc3ccccc3)C(C)C2)c(F)cc2c(=O)c(C(=O)O)cn(C3CC3)c12 (centres undefined)	LMPTP inh 53.4
Cc1ccc(C(=O)Nc2nnc(CC(=O)N/N=C/c3ccc(O)c(O)c3)s2)cc1	SUMO1 PPI mod 95.8
N#CC1=C(N)OC2=C(C(=O)CC(c3ccco3)C2)C1c1ccc(OCc2c(F)cccc2Cl)cc1 (centres undefined)	LMPTP inh 65
COc1cccc2c1C(=O)c1c(O)c3c(c(O)c1C2=O)C[C@@](O)(C(=O)CO)C[C@@H]3O[C@H]1C[C@H](N)[C@@H](O)[C@H](C)O1	SUMO1 PPI mod 97
O=C(C1CCCCC1)N1C[C@@H](n2cc(-c3ccc(F)cc3)nn2)[C@H](O)C[C@@H]1c1ccccc1	none (no result: Scp-1 inhibitor)
C=C(C)C(=O)Nc1ccc2c(c1)OCCOCCOCCO2	DNMT1 inh 90, SUMO1 PPI mod 57, Scp-1 inhibitor 97, STEP inh 64
OCCNc1nc(-c2ccccc2)c2cc(Br)ccc2n1	none
Cc1cc(N2CCN(S(=O)(=O)c3ccc(Cl)c(Cl)c3)CC2)c2ccccc2n1	LMPTP inh 55
O=C(COC(=O)c1ccccc1)Nc1ncc([N+](=O)[O-])s1	LMPTP inh 65, DNMT1 inh 93, SUMO1 PPI mod 58, Scp-1 inhibitor 83
CC1(C(=O)NS(=O)(=O)c2ccccc2)CCN1C(=O)CCc1ccccc1 (centres undefined)	none (no result: Scp-1 inhibitor)
CCOC(=O)C1=C(O)/C(=C\c2cccs2)N=C1C	none
Cc1cc(-n2c(C)cc(C(=O)COc3ccc(F)c(F)c3)c2C)no1	none
Cc1ccc(NS(=O)(=O)c2cccc3nsnc23)cc1	none
CS(=O)(=O)N1CCC(Oc2ccccc2C(=O)NC(C2CC2)C2CC2)CC1	SUMO1 PPI mod 40
CC(C)c1ccc(OCCCCN2CCCCC2)cc1	none
NS(=O)(=O)c1ccc(NC(=S)N2CCN(c3ccccc3Cl)CC2)cc1	none
O=c1cc(-c2ccc(O)cc2)oc2c(O)c(O)c(O)c(O)c12	Scp-1 inhibitor 69.0
Cc1cc(C)c2c(=O)[nH]c(SCC(=O)NCc3ccccc3)nc2n1	none
Cc1ccc(/C=c2/sc3nnc(-c4ccccc4Cl)n3c2=O)o1	none
O=C1NC(=Nc2ccccc2)S/C1=C\C=C\c1ccco1	DNMT1 inh 93.2
Cn1c(=O)c(NCCO)c2c3c(cccc31)C(=O)c1ccccc1-2	DNMT1 inh 142
CCOC(=O)C1CCCN(C(=O)CNC(=O)c2ccc(Br)o2)C1 (centres undefined)	none
Cc1ccc(-n2ncc3c(=O)[nH]c(SCC(=O)N4CCCC4)nc32)cc1C	none
CCOc1ccc2nc(NC3=NC(c4ccc(OC)cc4)CC(=O)N3)nc(C)c2c1 (centres undefined)	LMPTP inh 57.3, STEP inh 86.0
COc1ccc(C(=O)Nc2ccccc2C(=O)NC(Cc2ccc(O)cc2)C(=O)NNC(=O)c2ccc(C)cc2)cc1 (centres undefined)	SUMO1 PPI mod 77.9
O=C(CSc1nnc(SCc2ccc(Cl)cc2)s1)N/N=C/c1c[nH]c2ccccc12	DNMT1 inh 70, SUMO1 PPI mod 42
COC(=O)[C@]1(Cc2ccccc2)N[C@H](c2ccc(SC3CCCCC3)c(OC)c2)[C@@H]2C(=O)N(C)C(=O)[C@@H]21	none
COc1ccc(O)c(/C=N/NC(=O)c2ccc(OCc3cccc(Br)c3)cc2)c1	DNMT1 inh 52.5, Scp-1 inhibitor 95.8
CCCCNc1ccc2c3c(cccc13)C(=O)N(CCCC)C2=O	DNMT1 inh 61
CCC1(c2ccccc2)NC(=O)N(CC(=O)Nc2ccccc2C(=O)NC2CC2)C1=O (centres undefined)	none
CCCCn1c(SCC(=O)NC2CCCC2)nnc1-c1ccco1	none
Clc1cccc(-c2cccc3nccn23)c1	none (no result: Scp-1 inhibitor)
COc1ccc(/C=C2/CSC/C(=C/c3ccc(OC)c(OC)c3)C2=O)cc1OC	none
C/C(=N\NS(=O)(=O)c1ccc(Cl)c([N+](=O)[O-])c1)c1cc2ccccc2o1	LMPTP inh 60.3
CC1=C(SCc2ccccc2)C(=O)c2ccccc2C1=O	DNMT1 inh 76.0
Cc1c(-c2ccccc2)c(-c2ccc(OCCN(C)C)cc2)n2ccccc12	LMPTP inh 80.2
C#CCOc1nc(Nc2cccc([N+](=O)[O-])c2)nc(OCC#C)n1	SUMO1 PPI mod 46.1
COc1ccc(-c2nc3ccc(C)cn3c2NCc2ccccc2)cc1SC1CCCCC1	DNMT1 inh 59.7
CCN1/C(=C/c2ccc3cc(C)ccc3[n+]2CC)Sc2ccccc21	LMPTP inh 72.0
CCOc1ccc(S(=O)(=O)Nc2cc(SCC(=O)O)c(O)c3ccccc23)cc1	none
O=C(O)c1cccc(S(=O)(=O)N2CCN(S(=O)(=O)c3ccc4ccccc4c3)CC2)c1	none
O=Cc1cccc(OC(=O)/C=C/c2ccco2)c1	DNMT1 inh 92, Scp-1 inhibitor 69, STEP inh 48
CCc1ccc(O)c(N=Cc2ccccc2O)c1	none
NNc1nc2c(Cl)ccc(Cl)c2s1	LMPTP inh 85
Cc1nn2c(CN(C(=O)CN3CCOCC3)c3ccccc3)nnc2c2ccccc12	none
O=C1C(=Cc2ccc(Br)o2)C(=O)c2ccccc21	LMPTP inh 78, DNMT1 inh 108, SUMO1 PPI mod 103, Scp-1 inhibitor 65, STEP inh 96
Cc1ccc(NC(=O)CSc2nnc(C3CC3)n2C)cc1S(=O)(=O)N1CCCCC1	none
COc1ccccc1-n1c(SCC(=O)N2CCOCC2)nc2cccnc21	none
O=C(O)c1cc(-c2ccc(/C=C3/SC(=S)N(Cc4ccccc4)C3=O)o2)ccc1Cl	LMPTP inh 71.3, DNMT1 inh 83.3, Scp-1 inhibitor 56.9
Cc1nn(C)c(C)c1N1C(=O)c2cccc3c(N)ccc(c23)C1=O	DNMT1 inh 93
CC1CCN(C(=S)NC(=O)c2ccc(C(C)(C)C)cc2)CC1	SUMO1 PPI mod 44.6
COc1ccccc1C(=O)N=Nc1c(O)[nH]c2ccc([N+](=O)[O-])cc12	none
COc1ccccc1N1CCN(/N=C/c2ccc([N+](=O)[O-])cc2)CC1	none
Cc1cc(C)cc(OCC(=O)N/N=C/c2ccco2)c1	none
O=C(O)c1cn(C2CC2)c2cc(N3CCN(S(=O)(=O)c4ccc5c(c4)OCCO5)CC3)c(F)cc2c1=O	LMPTP inh 65.1
C#CCOCCOCCOCCNc1nc(N2CCN(C(=O)CCCCCCCCCCNC(=O)[C@H](CCCCN)n3cc(C)nn3)CC2)nc(N2CCN(C(=O)CCCCCCCCCCNC(=O)[C@@H]([C@H](C)CC)n3cc(CCCCCN)nn3)CC2)n1	SUMO1 PPI mod 51 (no result: Scp-1 inhibitor)
